Source: ChEMBL document CHEMBL1132156, “Synthesis and structure-activity relationships of potential anticancer agents: alkylcarbamates of 3-(9-acridinylamino)-5-hydroxymethylaniline” (J Med Chem, 1999)
pIC50: −log10 of the molar value.

Experiments:
[1] = system: Mus musculus; assay: […] anticancer activity against B6D2F-1 mice bearing Lewis Lung Carcinoma measured by the Average tumor vol after day 10 at an intraperitoneal dose of 6(mg/kg).; format: functional
Outline: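 Male B6D2F1 mice (8 weeks old, 20–25 g) received 4×10^6 Lewis lung carcinoma cells sc on day -2. Dosing was ip, QDx5, starting on day 1. Groups were 4 control mice and 3 mice per dose. Tumor size and average body-weight change were evaluated on days 7, 10 and 14. Tumor volume is expressed as the treated/control ratio.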

[2] = system: Mus musculus; assay: […] anticancer activity against B6D2F-1 mice bearing Sarcoma 180 measured by the Average tumor vol after day 14 at an intravenous dose of 5(mg/kg).
[3] = system: Mus musculus; assay: […] anticancer activity against B6D2F-1 mice bearing P388 leukemia measured by the increase in lifespan(%) at an intravenous dose of 10(mg/kg)..; format: functional
Outline: (§1)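 Male B6D2F1 mice, 8 weeks old, 20–25 g. P388/0 ascites cells (0.2 mL, ascites:saline 1.10) were implanted iv on day 0, and the tumor grew in the liver. Drug was given iv by tail vein on days 1, 3, 5, 7 and 9 (Q2Dx5), with 4–5 mice per group. Survival time was scored as 8 a.m. (0.0), 1 p.m. (0.25) or 5 p.m. (0.5) deaths. %ILS was averaged against untreated controls, and toxic deaths were counted.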

[4] = system: HL-60; assay: In vitro inhibition of human leukemic HL-60 cell growth in culture; format: functional, cell-based
Outline: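 HL-60 cells were seeded at 5×10^4 cells/mL in RPMI 1640 with 10% heat-inactivated FBS, penicillin and streptomycin, at 37 °C in 5% CO2. Cells were exposed for 72 h to six or seven drug concentrations, run in duplicate. Viability was read by XTT-tetrazolium microculture absorbance, and IC50 was derived from median-effect plot analysis.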

[5] = system: Mus musculus; assay: […] anticancer activity against B6D2F-1 mice bearing P388 leukemia measured by the Average tumor vol after day 10 at an intravenous dose of 5(mg/kg).; format: functional
[6] = system: Mus musculus; assay: […] anticancer activity against B6D2F-1 mice bearing Sarcoma 180 measured by the average weight change(g) after day 14 at an intraperitoneal dose of 5(mg/kg).
[7] = system: Mus musculus; assay: […] anticancer activity against B6D2F-1 mice bearing P388 leukemia measured by the average body weight(g) after day 1 at an intravenous dose of 15(mg/kg).
[8] = system: Mus musculus; assay: […] anticancer activity against B6D2F-1 mice bearing P388 leukemia measured by the average weight change(g) after day 11 at an intravenous dose of 10(mg/kg).; format: functional
Outline: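 Male B6D2F1 mice (8 weeks old, 20–25 g) were implanted iv on day 0 with P388/0 ascites cells (0.2 mL; ascites:saline 1.10), which grew in the liver. Drug was given iv via the tail vein, Q2Dx5, on days 1, 3, 5, 7 and 9. Groups had 4–5 mice. Day 1 value is mean body weight; later days are weight change.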

[9] = system: Mus musculus; assay: […] anticancer activity against B6D2F-1 mice bearing P388 leukemia measured by the average weight change(g) after day 9 at an intravenous dose of 15(mg/kg).; format: functional
Outline: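 Male B6D2F1 mice (8 weeks old, 20–25 g) were implanted iv on day 0 with P388/0 ascites cells (0.2 mL; ascites:saline = 1.10). Tumor grew in the liver. Drug was given iv via the tail vein, Q2Dx5, on days 1, 3, 5, 7 and 9. Body weight was recorded on days 1, 7, 9 and 11 and reported as the average change (g).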

[10] = system: Mus musculus; assay: […] anticancer activity against B6D2F-1 mice bearing Sarcoma 180 measured by the average weight change(g) after day 7 at an intraperitoneal dose of 3(mg/kg).; format: functional
Outline: (§2)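 Male B6D2F1 mice (8 weeks old, 20–25 g) were inoculated sc with 3×10^6 Sarcoma 180 cells on day 0. Dosing was ip, QDx5, starting on day 1. Groups were 4 control mice and 2 mice per dose. Average body weight change (g) and treated/control tumor volume were evaluated on days 7, 10 and 14.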

[11] = system: Mus musculus; assay: […] anticancer activity against B6D2F-1 mice bearing P388 leukemia measured by the Average tumor vol after day 10 at an intravenous dose of 7(mg/kg).; format: functional
[12] = system: Mus musculus; assay: […] anticancer activity against B6D2F-1 mice bearing P388 leukemia measured by the Average tumor vol after day 11 at an intravenous dose of 7(mg/kg).; format: functional
[13] = system: Mus musculus; assay: […] anticancer activity against B6D2F-1 mice bearing Sarcoma 180 measured by the average weight change(g) after day 10 at an intraperitoneal dose of 5(mg/kg).; format: functional; outline: as §2
[14] = system: Mus musculus; assay: […] anticancer activity against B6D2F-1 mice bearing P388 leukemia measured by the Average survival time(day+/-SD) at an intravenous dose of 15(mg/kg).; format: functional; outline: as §1
[15] = system: Mus musculus; assay: […] anticancer activity against B6D2F-1 mice bearing Sarcoma 180 measured by the average weight change(g) after day 7 at an intraperitoneal dose of 5(mg/kg).; format: functional; outline: as §2

`CCOC(=O)Nc1cc(CO)cc(Nc2c3ccccc3nc3ccccc23)c1` showed an Average tumor volume [1] of 0.37, an Average tumor volume [2] of 0.8 and an Increase in life-span [3] of 188%. It also gave a pIC50 [4] of 8.36, an Average tumor volume [5] of 0.63 and an Average weight change [6] of 1.2 g. For the same molecule, the Body weight [7] was 23 g, the Average weight change [8] was -0.1 g and the Average weight change [9] was -2 g. It also gave an Average weight change [10] of -2 g, an Average tumor volume [11] of less than 0.01 and an Average tumor volume [12] of less than 0.01. For the same molecule, the Average weight change [13] was 1 g, the Average survival [14] was 13.2 days and the Average weight change [15] was -2.6 g.
